Measured values as given in the M2OR odorant receptor database.

Assays:
Details in all cases: stereoisomer not certain
OR11H7 (Homo sapiens) = OR11H7 (Homo sapiens) (UniProt Q8NGC8)
In short: (§1)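 Transient luciferase assays in mammalian cell lines were common, though methods varied by source. The values come from published papers and their supplementary material, with extra details from the original authors when needed. Responsive refers to a measured signal the original authors judged statistically different from baseline, and non-responsive (inactive) to the remainder.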

OR12D1 (Homo sapiens) = OR12D1 (Homo sapiens) (UniProt P0DN82)
In short: as §1

OR13C7 (Homo sapiens) = OR13C7 (Homo sapiens) (UniProt P0DN81)
In short: as §1

Measured: odorant receptor agonist call;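 note: active if original authors judged signal statistically different from baseline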

OR13C7 (Homo sapiens), sequence (P0DN81 whole entry): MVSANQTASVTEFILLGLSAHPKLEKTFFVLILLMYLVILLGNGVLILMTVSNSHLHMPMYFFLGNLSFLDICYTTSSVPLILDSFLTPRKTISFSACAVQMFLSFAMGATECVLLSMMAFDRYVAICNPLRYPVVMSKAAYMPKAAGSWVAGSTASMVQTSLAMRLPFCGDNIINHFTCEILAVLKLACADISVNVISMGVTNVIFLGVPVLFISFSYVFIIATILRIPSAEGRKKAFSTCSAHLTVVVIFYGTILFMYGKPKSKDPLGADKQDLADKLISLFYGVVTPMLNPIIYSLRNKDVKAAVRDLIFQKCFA
OR12D1 (Homo sapiens), sequence (P0DN82 as listed by the source): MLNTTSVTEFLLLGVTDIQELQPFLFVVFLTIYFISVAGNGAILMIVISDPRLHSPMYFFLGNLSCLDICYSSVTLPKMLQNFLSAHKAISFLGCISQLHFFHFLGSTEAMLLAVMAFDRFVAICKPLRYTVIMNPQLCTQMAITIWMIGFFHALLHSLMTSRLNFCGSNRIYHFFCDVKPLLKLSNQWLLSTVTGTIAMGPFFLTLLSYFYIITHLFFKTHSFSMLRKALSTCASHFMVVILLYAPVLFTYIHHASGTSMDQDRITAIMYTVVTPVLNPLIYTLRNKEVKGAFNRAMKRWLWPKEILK
OR11H7 (Homo sapiens), sequence (Q8NGC8 whole entry): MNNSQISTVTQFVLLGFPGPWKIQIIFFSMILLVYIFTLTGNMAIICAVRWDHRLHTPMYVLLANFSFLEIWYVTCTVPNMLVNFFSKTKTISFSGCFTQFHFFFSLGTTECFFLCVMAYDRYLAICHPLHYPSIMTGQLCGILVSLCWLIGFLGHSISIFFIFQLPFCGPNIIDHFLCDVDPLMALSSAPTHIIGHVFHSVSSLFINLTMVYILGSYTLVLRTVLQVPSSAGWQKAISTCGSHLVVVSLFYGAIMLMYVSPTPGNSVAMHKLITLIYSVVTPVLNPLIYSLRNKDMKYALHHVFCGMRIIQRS

CC1CCCCCCCCCCCCC(=O)C1 (stereo unspecified)
inactive: OR11H7 (Homo sapiens) | OR12D1 (Homo sapiens) | OR13C7 (Homo sapiens)

CC(=O)c1c(C)c([N+](=O)[O-])c(C(C)(C)C)c([N+](=O)[O-])c1C
inactive: OR11H7 (Homo sapiens) | OR12D1 (Homo sapiens) | OR13C7 (Homo sapiens)
